Cytotoxicity data for 98 compounds are collected here from ChEMBL document CHEMBL4513216, “Probing the Open Global Health Chemical Diversity Library for Multistage-Active Starting Points for Next-Generation Antimalarials” (ACS Infect Dis, 2020).

Molecules are shown by their SMILES.

The nature of the data set: Toxicity liver stage against HepG2, at 10uM. The class given is cell-based. Set-up: test concentration 10 uM, cell line HepG2-A16-CD81EGFP. As to conditions: human, HepG2-A16-CD81EGFP cells; read-out: INHIBITION
The method in brief:
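Uninfected HepG2-A16-CD81EGFP cells, 3 × 10^3 per well, 1536-well, plated on prespotted compound at 10 μM final, parasite-free screening media added to match infected plates; puromycin 10 μM positive, DMSO 0.5% negative; run in parallel with 48 h PbLuc assay at 37 °C, 5% CO2; viability by CellTiter-Glo luminescence, normalized to controls.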
In the case of `CS(=O)(=O)C1=C(O)C(=O)N(c2ccccc2)C1c1ccccc1` (stereo not drawn), the cytotoxicity at 10 µM is -1.06%. For `COc1cccc(NC(=O)C2CC(=O)n3cnnc3S2)c1` (stereo not drawn), the cytotoxicity at 10 µM was 2.27%.

In the case of `COc1cccc2c1ccn2CCNC(C)=O`, the cytotoxicity at 10 µM is 1.89%.

Consider `COc1ccc2c(c1)c(C(=O)Nc1n[nH]c(C(C)C)n1)cn2C(C)C`, for which the cytotoxicity at 10 µM is -26.8%. With `Cn1c(C(F)(F)F)nn(CCNC(=O)Nc2ccccc2Cl)c1=O`, the cytotoxicity at 10 µM turned out to be 13.4%. For the compound `Cc1ncn(CCNC(=O)Nc2ccc(F)c(Cl)c2)c(=O)c1C`, the cytotoxicity at 10 µM is -2.93%. Regarding `Cc1nsc(C(=O)NCCc2ccc(Cl)cc2)n1`, the cytotoxicity at 10 µM came out at 2.09%. On to `O=C(Cc1ccsc1)N1CCC2(CCCN(CC3CCOCC3)C2)C1` (stereo not drawn), for which the cytotoxicity at 10 µM is -135%.

Turning to `CCOCC1CN(C(=O)c2ccoc2)Cc2nn(C)cc21` (stereo not drawn), the cytotoxicity at 10 µM was 0.254%. `COCC(=O)N1CCC2(CCN(c3cnn(C)c3)C2=O)C1` (stereo not drawn): the cytotoxicity at 10 µM came out at 0.486%. With `CCN1CC2(CC1=O)CN(C(=O)c1ccoc1)CCN(C(=O)N(C)C)C2` (stereo not drawn), the cytotoxicity at 10 µM is 4.26%. Turning to `O=C(c1ccccc1)N1CC(C(=O)N2CCOCC2)C2(CCOCC2)C1` (stereo not drawn), the cytotoxicity at 10 µM turned out to be 3.07%. For `Cn1ncc2c1C(COCC1CC1)CN(C(=O)Cc1ccsc1)C2` (stereo not drawn) the value was 10.1%; for `CC(C)CCNC(=O)C1CCN(c2ccc3nnc(C(C)C)n3n2)CC1`, 1.68%; for `COc1cccc2c3c(c(=O)[nH]c12)CCO3`, 5.57%. For `CN(C)C(=O)c1nc2c(s1)CCN(C(=O)c1ccc(Cl)cc1)CC2` the value was -14.2%; for `CC(C)(C)NC(=O)c1ccn(COc2c(Cl)cccc2Cl)n1`, 3.02%. For `Fc1ccccc1NCc1nc2n(n1)CCCCC2` the value was 2.02%; for `COc1cc(C(F)(F)F)sc1C(=O)O`, -3.29%; for `CCn1nc(CNC(C)(C)CO)c(-c2ccccc2)n1`, 8.96%. With `Cc1nc(N2CCOCC2)ncc1-c1cc(O)nc(N2CCCCC2)n1`, the cytotoxicity at 10 µM came out at 6.2%.

As for `Cc1cnc2[nH]c(C(F)(F)F)c(CN3CCSCC3)c2c1`, the cytotoxicity at 10 µM was 13.3%.

`Cc1cc(C)nc(C2CCCN2C(=O)c2cnccn2)n1` (stereo not drawn): the cytotoxicity at 10 µM was 3.74%. In the case of `CNc1nccnc1C1CN(Cc2ccc3[nH]ccc3c2)CCO1` (stereo not drawn), the cytotoxicity at 10 µM was -2.52%. On to `CCc1nccn1-c1cccc(C2CCN(C(=O)COC)CC2)n1`, for which the cytotoxicity at 10 µM is -14.9%. Consider `CS(=O)(=O)N1CCCC1Cn1cccn1` (stereo not drawn), for which the cytotoxicity at 10 µM is -10.2%. For the compound `O=C(O)c1ccccc1CN1CCOC(CCc2ccncn2)C1` (stereo not drawn), the cytotoxicity at 10 µM was -20.6%. For the compound `Cc1nn(C)cc1CN1CCC(C2Nc3ccccc3S(=O)(=O)N2)CC1` (stereo not drawn), the cytotoxicity at 10 µM is -2.19%. To `CN(C)CCOc1ccccc1N1CCN(C(=O)C(C)(C)C#N)CC1` belongs 11.4%. Regarding `Cn1ccnc1C(O)(CCNCc1ccco1)C(F)(F)F` (stereo not drawn), the cytotoxicity at 10 µM was 1.66%. As to `CSCC(C)C(=O)NCc1c(C)nc2cc(=O)[nH]n2c1C` (stereo not drawn), the cytotoxicity at 10 µM was -16.3%. To `CNS(=O)(=O)CC1CCCN1c1ccc(Br)cn1` (stereo not drawn) belongs 3.1%; to `CCN(CC)C(CNC(=O)c1cccnc1-n1cncn1)c1ccsc1` (stereo not drawn), -146%; to `NS(=O)(=O)CCNC(=O)c1ccc(OCc2ccccc2)nc1`, 6.85%. For `O=C(Cc1ccon1)N1CCN(c2ccncc2Cl)CC1`, the cytotoxicity at 10 µM is -2.47%. `CN1N=C(C(=O)N2CCCN(c3ncccc3C#N)CC2)CCC1=O`: the cytotoxicity at 10 µM was -1.8%.

Consider `CN(Cc1cnn(C)c1)S(=O)(=O)N1CCCCC1`, for which the cytotoxicity at 10 µM is -3.38%. To `Cc1cc(C)n(CC2CCCCN2CC(=O)Nc2c(C)n[nH]c2C)n1` (stereo not drawn) belongs -1.92%.

Take `NC(=O)CSc1ccccc1NC(=O)C1CCCCC1`: the cytotoxicity at 10 µM is -127%.

On to `N#CCCCOc1cccnc1NC(=O)CC1CCCCC1`, for which the cytotoxicity at 10 µM is 21.9%. On to `CNC(=O)N1CCCCC1c1nnc2n1CCCC2` (stereo not drawn), for which the cytotoxicity at 10 µM is -6.1%. For `COc1ccc(OC)c(-n2nnnc2SCC2CCCCO2)c1` (stereo not drawn) the value was 11.7%; for `O=C(NC1CCCN(c2ccccc2Cl)C1)c1c[nH]nn1` (stereo not drawn), -1.58%.

In the case of `CS(=O)(=O)NC1CCCN(C(=O)Nc2ccccc2Cn2cccn2)C1` (stereo not drawn), the cytotoxicity at 10 µM was found to be 3.81%.

Regarding `CCNc1nc(C)c(C(=O)N(C)Cc2nc(CC)no2)s1`, the cytotoxicity at 10 µM is -6.02%. With `CCn1cc(S(=O)(=O)N2CCCC2c2ccc(C)o2)cn1` (stereo not drawn), the cytotoxicity at 10 µM came to 20.9%.

In the case of `Cc1ccc(C2CSCCN2C(=O)c2cccs2)o1` (stereo not drawn), the cytotoxicity at 10 µM was 3.82%. Consider `Cc1cc(F)ccc1S(=O)(=O)N1CCN(C)c2ccncc21`, for which the cytotoxicity at 10 µM was found to be 8.29%. Turning to `N#Cc1ccc(-c2nnc(CSCCN3CCOCC3)o2)cc1`, the cytotoxicity at 10 µM is -5.08%. Regarding `Cc1nn(C)c(C)c1C1CCCN1C(=O)Cc1cn2ccsc2n1` (stereo not drawn), the cytotoxicity at 10 µM was -45.2%. Consider `CN(C)CCN(Cc1ccco1)C(=O)Cc1cn2ccsc2n1`, for which the cytotoxicity at 10 µM amounted to 5.92%. As to `c1coc(CN2C[C@H](OCC3CCOCC3)[C@H]3COC[C@H]32)c1`, the cytotoxicity at 10 µM was 0.127%. For the compound `CS(=O)(=O)N[C@@H]1CCO[C@]2(CCN(C(=O)C3=CCCC3)C2)C1`, the cytotoxicity at 10 µM was determined as 0.693%. Take `CSCc1noc(C2CCC(=O)N(CCc3ccccc3)C2)n1` (stereo not drawn): the cytotoxicity at 10 µM is -6.72%. With `Cc1ccc(NC2(C(=O)NC(C)c3ncn[nH]3)CCCC2)cc1` (stereo not drawn), the cytotoxicity at 10 µM turned out to be 0.317%. Regarding `COc1ccc(F)c(-c2ncccc2NC(=O)C(C)C)c1`, the cytotoxicity at 10 µM turned out to be 5.69%. Consider `CC(C)c1nc(N2CCC(N3CCSCC3)CC2)c2cnn(C)c2n1`, for which the cytotoxicity at 10 µM is -136%. Consider `O=C(NCCCn1ccnn1)C1CCCN(C2CCCC2)C1` (stereo not drawn), for which the cytotoxicity at 10 µM is -6.03%. Take `NCCc1n[nH]c(=O)n1-c1cccc(Cl)c1Cl`: the cytotoxicity at 10 µM is -2.38%. To `Cc1ncc(C(=O)N2CCC(N3CCc4ccccc4C3)CC2)c(O)n1` belongs -0.745%; to `Cc1c(-c2nc3cc(S(=O)(=O)N4CCCC4)ccc3n2C)cnn1C`, 2.2%. For the compound `CCOc1ccccc1C(C(=O)O)N(C)Cc1nc(C)c[nH]1` (stereo not drawn), the cytotoxicity at 10 µM is -5.18%.

On to `Cc1nccn1CCCC(=O)N1CCN(c2cccnc2)CC1`, for which the cytotoxicity at 10 µM was -4.98%. On to `COCCNS(=O)(=O)c1cccc2c1CN(C(=O)c1ccccc1)CC2`, for which the cytotoxicity at 10 µM turned out to be 5.54%.

Regarding `COCCC1(CO)CCCN(Cc2ccc(F)c(C)c2)C1` (stereo not drawn), the cytotoxicity at 10 µM was -1.31%. Take `Cc1cccc(CN2C[C@H]3OC(=O)N(CCCN4CCOCC4)[C@H]3C2)n1`: the cytotoxicity at 10 µM is -6.85%. As to `CN1CCCC(c2n[nH]c3ncccc23)C1` (stereo not drawn), the cytotoxicity at 10 µM is -3.35%. `CCc1nnc2n1CCN(C(=O)c1cc3c(F)cccc3[nH]1)C2`: the cytotoxicity at 10 µM turned out to be 6.41%. To `CCn1cnnc1C1CCN(C(=O)c2ccccc2F)CC1` belongs -5.13%; to `Cc1nccn1-c1cc(CNC(=O)C2CCCO2)ccn1` (stereo not drawn), -7.81%; to `CCCc1n[nH]c(C2CN(C(=O)c3n[nH]c4ccccc34)CCO2)n1` (stereo not drawn), -1.39%.

Consider `COc1c(CNCCC(=O)NC2CCCC2)c(C(C)C)nn1C`, for which the cytotoxicity at 10 µM was -4.41%.

Turning to `CCOc1ccc(CN(CC)C(=O)c2ccc(C)[nH]c2=O)cc1OC`, the cytotoxicity at 10 µM is -6.83%. For `Cc1cc(C)n(CC2CCCN2C(=O)c2c[nH]c(=O)c(Cl)c2)n1` (stereo not drawn), the cytotoxicity at 10 µM was 1.53%. On to `Cc1cc(NC(=O)CNC2CCCN(c3cccnn3)C2)on1` (stereo not drawn), for which the cytotoxicity at 10 µM was determined as 5.98%. As for `Cc1ccc(N2CCCC(NCC(=O)Nc3cc(C)nn3C)C2)nn1` (stereo not drawn), the cytotoxicity at 10 µM was -1.18%. Take `O=C(c1cnc(-c2ncccn2)s1)N1CCCC(n2cccn2)C1` (stereo not drawn): the cytotoxicity at 10 µM was -2.85%. As to `COc1ccc(NC(=O)CCc2c(C)nc3cc(O)nn3c2C)cn1`, the cytotoxicity at 10 µM is -9.21%. On to `Cc1ccc(NC2CCN(C(=O)c3c(C)noc3C)CC2)nn1`, for which the cytotoxicity at 10 µM is -4.35%. As for `Cc1ccc(C(=O)N2CCCS2(=O)=O)cc1Cl`, the cytotoxicity at 10 µM came out at 2.29%. Turning to `O=C(CCNc1ncccn1)N1CCCC(n2ccnc2)C1` (stereo not drawn), the cytotoxicity at 10 µM is 0.289%. Regarding `Cc1cc(C)n(C2CN(CC(=O)NC3CCOCC3)C2)n1`, the cytotoxicity at 10 µM was -3.92%. For the compound `CCOCCC(=O)N1CCCN(Cc2csc(CC)n2)CC1`, the cytotoxicity at 10 µM was found to be 3.9%. As to `CC(C)COC(=O)N1CCC2(CCNC2)C1` (stereo not drawn), the cytotoxicity at 10 µM was -10.1%.

Turning to `c1ccc(CN2CCc3ncnc(C4CC4)c3CC2)nc1`, the cytotoxicity at 10 µM is -138%.

`c1cc(CNCC2OCCc3cn(CC4CC4)nc32)cs1` (stereo not drawn): the cytotoxicity at 10 µM was 2.61%.

`O=C(NC1COC2(CCN(Cc3cccs3)CC2)C1)c1ccccn1` (stereo not drawn): the cytotoxicity at 10 µM was -2.19%. As to `CCOc1cc(CN(C)CC(=O)O)ccc1OC(F)F`, the cytotoxicity at 10 µM came to 7.99%.

Regarding `CNC(=O)c1cc2c(nc1NCC(C)C)CCN(CCOC)CC2`, the cytotoxicity at 10 µM was -147%. For `COc1nn(C)c2c1CCCN(C(=O)c1ccc3c(c1)OCO3)C2`, the cytotoxicity at 10 µM turned out to be 13.1%. Consider `CCN1CC2(CC1=O)CN(Cc1cnn(C)c1)CCN(C(=O)N(C)C)C2` (stereo not drawn), for which the cytotoxicity at 10 µM was -1.9%. For the compound `CCc1ccc(CN2C[C@@H](C)C3(CCN(CC(=O)N(C)C)C3=O)C2)o1` (stereo partly drawn), the cytotoxicity at 10 µM was 1.11%.

Consider `COc1ccc(CN2CCc3[nH]nc(C(=O)N(C)C)c3C2)cc1`, for which the cytotoxicity at 10 µM came out at 5.18%. For `CCN1CC2(CC1=O)CN(Cc1ccsc1)CCN(C(=O)C(C)C)C2` (stereo not drawn), the cytotoxicity at 10 µM turned out to be 5.08%. `Cc1cccc(CN2C[C@@H]3COC[C@]3(CNC(=O)N3CCCC3)C2)n1`: the cytotoxicity at 10 µM is 1.05%.

In the case of `O=C(c1ccc[nH]1)N1C[C@@H]2CC[C@H]1CN(C1Cc3ccccc3C1)C2`, the cytotoxicity at 10 µM was -1.85%.

On to `CCCS(=O)(=O)N1C[C@@H]2C[C@H](C(=O)N3CCN(C)CC3)[C@H](C1)O2`, for which the cytotoxicity at 10 µM came to 1.47%.

For `Cn1cnc(S(=O)(=O)N2C[C@H]3CC[C@@H](C2)N(Cc2ccccn2)C3)c1`, the cytotoxicity at 10 µM turned out to be 7.27%.
